This is an account of results in ChEMBL document CHEMBL4513216, “Probing the Open Global Health Chemical Diversity Library for Multistage-Active Starting Points for Next-Generation Antimalarials” (ACS Infect Dis, 2020).

The nature of the data set: Toxicity liver stage against HepG2, at 10uM. Type of data set: cell-based. Details: test concentration 10 uM, cell line HepG2-A16-CD81EGFP. To be noted: human, HepG2-A16-CD81EGFP cells; read-out: INHIBITION
An outline of the steps:
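Uninfected HepG2-A16-CD81EGFP cells, 3 × 10^3 per well, 1536-well, plated on prespotted compound at 10 μM final, parasite-free screening media added to match infected plates; puromycin 10 μM positive, DMSO 0.5% negative; run in parallel with 48 h PbLuc assay at 37 °C, 5% CO2; viability by CellTiter-Glo luminescence, normalized to controls.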
Take `Cc1ccc2[nH]c(=O)cc(C(=O)N[C@@H]3C[C@@H](CO)N(C)C3)c2c1`: the cytotoxicity at 10 µM is 5.43%.
Take `O=C(N1CCCCC1)N1CCN(CC(O)c2ccccc2)CC1` (configuration not stated): the cytotoxicity at 10 µM was -7.45%.
To `Cc1cnc(NCC(C)(C)N2CCCCC2)nc1` belongs -2.69%; to `CC(c1ccc(F)cc1F)N1CCN(CCN2CCCC2=O)CC1` (configuration not stated), -5.61%; to `O=C(CC1CC2(CCNCC2)c2ccccc21)NCC1CC1` (configuration not stated), -118%.
To `O=C(Nc1cc(C(F)(F)F)c[nH]c1=O)C1CCCN1` (configuration not stated) belongs -7.33%; to `CCc1nc(C)c([C@H]2CN(C)C[C@@H]2C(=O)Nc2ccc3[nH]ncc3c2)[nH]1`, -1.67%; to `CN1CCC(O)(CNC(=O)c2cc(COc3cccc(F)c3)[nH]n2)CC1`, 2.91%.
To `NC(=O)c1ccc(OCC(=O)NC2CCc3c(F)cccc32)cc1` (configuration not stated) belongs 14.4%; to `CS(=O)(=O)NCc1nnc2n1CCN(Cc1cccs1)C2`, -1.57%; to `O=C(NCCCn1ccnc1)NCC(c1ccco1)N1CCCCC1` (configuration not stated), 5.71%.
Regarding `Cc1ccc2c(ccn2CC(=O)NC[C@@H]2CCCN3CCCC[C@H]23)c1`, the cytotoxicity at 10 µM amounted to 0.097%.
To `COc1cccc(C(=O)N2CCN(C(=O)CCCc3cn[nH]c3)CC2)c1` belongs -1.3%; to `c1cnnc(NCC2CN(CCn3cncn3)CCO2)c1` (configuration not stated), -3.16%.
Then `CCc1noc(CS(=O)(=O)Cc2ccccc2C)n1`, with 16.8%; and `Cc1ccc(C2CCCN2S(=O)(=O)N(C)CCc2ccccn2)o1` (configuration not stated), with -5.31%; and `Cc1cc(C(=O)N(C)Cc2ccoc2)c(NC(=O)C(C)(C)C)s1`, with 12.1%.
Then `O=C1CSC(c2ccc(O)c(Cl)c2)c2c(n(C3CCOCC3)[nH]c2=O)N1` (configuration not stated), with -3.08%; and `COC(=O)N1CCc2ccccc2C1C(=O)NCc1ccco1` (configuration not stated), with -1.94%; and `CN1CCN(Cc2cnc3n2CCN(CCc2ccccc2)C3)CC1`, with -6.98%.
On to `Cc1cc(C)n(CC2CN(c3ccc(C#N)cn3)CCO2)n1` (configuration not stated), for which the cytotoxicity at 10 µM was -1.56%.
Then `CS(=O)(=O)N1CCN(c2ccc(Nc3ccccn3)nn2)CC1`, with -6.01%; and `CCNc1cc2c(nn1)CCN(C(=O)Cc1c(C)nn(C)c1C)C2`, with -8.25%.
To `CN(CCc1ccccn1)[C@@H]1CCN(c2cc(C(N)=O)ccn2)C[C@H]1O` belongs -9.17%; to `CN(C)c1nc2c(c(=O)[nH]1)CCN(C(=O)c1c[nH]c(=O)c(Cl)c1)C2`, 6.32%.
Take `COCCCn1ccc(NC(=O)NCCCNc2ccccc2)n1`: the cytotoxicity at 10 µM stood at 4.97%.
Then `CC(C)c1nnc2n1CCN(CC(=O)Nc1sccc1C#N)C2`, with -2.6%; and `Cc1cccc(C2(NC(=O)CCN3C(=O)CCC3=O)CCCC2)c1`, with -17.4%; and `Cn1ccc(C(=O)NCc2ccc(N3CCCC3)nc2)cc1=O`, with 0.12%.
Then `CCSc1cc(C(=O)NCCC(=O)Nc2ccccn2)ccn1`, with -8.62%.
To `COc1cccc(CNC(=O)CN2CCCCC2Cn2cccn2)c1` (configuration not stated) belongs 2.77%; to `O=C(C1CC1)N1CCCC(c2nc(O)cc(-c3ccncc3)n2)C1` (configuration not stated), 31.2%.
`CC(C)Oc1ccc(Cl)c(C(=O)N2CCN(CCO)CC2)n1`: the cytotoxicity at 10 µM was -3.82%.
To `CCc1noc(C(C)N2CCN(C)CC2)n1` (configuration not stated) belongs -3.21%.
Then `O=C(NCC1CC2(CO1)CN(Cc1cccs1)C2)C1CCC1` (configuration not stated), with -94.1%; and `CCN1CC[C@@]2(C(=O)N3CCOCC3)CCN(S(=O)(=O)CC)CC[C@@H]12`, with 8.92%.
For the compound `Cc1cccc(NC(=O)N2CCOCC(CN(C)C)C2)c1C` (configuration not stated), the cytotoxicity at 10 µM was 14.7%.
Turning to `CC(NCCN1CCC(N(C)C)CC1)c1ccc(Cl)s1` (configuration not stated), the cytotoxicity at 10 µM stood at 25.9%.
Then `Cc1nc2ccccc2n1Cc1cc(C(=O)N(C)C2CCOC2)n[nH]1` (configuration not stated), with 4.91%; and `COc1cccc(OC)c1CC(=O)NC(C#N)c1ccsc1` (configuration not stated), with 14.9%.
To `COc1cccc(-c2cc(NCc3nccn3C)n(C)n2)c1` belongs 0.684%; to `Cc1ccc(S(=O)(=O)Cc2nsc(N(C)C)n2)c(C)c1`, -25.2%; to `COc1cc(CNCc2c(C)nn(CC(C)C)c2N(C)C)ccn1`, -9.3%.
As for `COCCN1CCN(Cc2ccncc2)[C@H]2CS(=O)(=O)C[C@H]21`, the cytotoxicity at 10 µM is -10.2%.
Then `c1ccc(CNCC2Cn3nncc3CO2)nc1` (configuration not stated), with 4.93%; and `CC(=O)NCCNC(=O)Nc1cc(C(C)(C)C)sc1C#N`, with 0.665%.
For the compound `O=c1nc(SCc2cccnc2)c2c(n1CCO)CCC2`, the cytotoxicity at 10 µM is -18%.
Then `NC(=O)COc1ccc(CNCc2ccc(F)cc2F)cc1`, with -14.4%.
Then `Cc1ccc(N2CC[C@H](OCC3CC3)[C@@H]2Cc2cccnc2)nn1`, with 1.13%.
Then `CCc1ccccc1OC1CN(C(=O)CN(C)Cc2cccnc2)C1`, with 1.61%; and `COCC(=O)N1CC(c2n[nH]cc2C)C1`, with -2.76%.
In the case of `CC(=O)N1CCC(C(=O)N2CCOC(CC3CCCCC3)C2)CC1` (configuration not stated), the cytotoxicity at 10 µM was -13.7%.
To `CN(C)C(=O)c1ccc(OC2CCCC2)cc1` belongs -3.51%; to `Cn1ccc(C2CCCCN2C(=O)c2cccc(Cn3cccn3)c2)n1` (configuration not stated), 8.04%; to `O=C(CCn1c(C(F)(F)F)cc2cccnc21)N1CCOCC1`, -22.6%.
Take `Cc1csc(CNC(=O)NC2CCN(c3ncccn3)CC2)n1`: the cytotoxicity at 10 µM was -10.6%.
Then `CCn1ccnc1CN1CCN(CCOc2ccccc2C#N)CC1`, with -8.21%; and `Cn1cnc2c1CCN(Cc1csc(-c3ccco3)n1)C2`, with -17.4%.
Then `C=C(C)CN(CC)C(=O)c1cc(F)ccc1NS(C)(=O)=O`, with -2.12%; and `CSc1nccc(N2CCC(NCc3nc(C)cc(C)n3)CC2)n1`, with 3.41%.
Then `CSc1cccc(CN2CCn3nc(CNC(C)=O)cc3C2)c1`, with -1.03%.
Regarding `CCCn1nc(C(=O)N(C)Cc2cnn(C)c2)ccc1=O`, the cytotoxicity at 10 µM is -143%.
Then `O=c1ncn(-c2ccc(F)cc2)c2ncccc12`, with 0.946%.
To `COCCn1cc(C(=O)N2CCCC2c2cc(C)no2)ccc1=O` (configuration not stated) belongs -17.7%.
Turning to `CN(C)CCN1C(=O)CCC12CCCN(C(=O)CC1CC1)CC2` (configuration not stated), the cytotoxicity at 10 µM is -1.48%.
To `CCc1noc(C(C)N2CCN(CC)CC2)n1` (configuration not stated) belongs -6.01%; to `CS(=O)(=O)N1CCC2(CC1)CN(CC1CCOC1)c1ccccc12` (configuration not stated), -108%; to `O=C(C1=CCCC1)N1C[C@@H]2COC[C@]2(COc2ncccc2F)C1`, -99.3%.
Regarding `Cc1cncc(C(=O)N2CCc3ncc(Cn4cccn4)n3CC2)c1`, the cytotoxicity at 10 µM was found to be 14.3%.
Then `O=C(Cc1cccc(O)c1)NCCCNC(=O)c1cccc(F)c1`, with 1.65%.
Then `Cc1noc(CN(Cc2cccc(C#N)c2)Cc2cccs2)n1`, with 3.8%.
Consider `O=C(c1ccc(Cl)cc1)N1CCc2nc(C(=O)N3CCCC3)sc2CC1`, for which the cytotoxicity at 10 µM was determined as 8.04%.
Then `CC(=O)Nc1cc(CN(C)C)ccc1C`, with -1.89%; and `CC(=O)N1CCC2(CC1)CN(C(C)=O)CC21CCNC1=O` (configuration not stated), with -2.69%.
To `Cc1ccc(CN2CCN(c3cncc(N(C)C)n3)CC2=O)cc1C` belongs -2.53%; to `CC1CCN(C(=O)CN(Cc2ccco2)C2CC2)CC1`, -4.74%.
To `O=C(C1CCCOC1)N1CCc2ccc(F)cc21` (configuration not stated) belongs 2.35%.
On to `CCOC(=O)c1cnn(C2CCN(C(=O)CC3CCCC3)CC2)c1N`, for which the cytotoxicity at 10 µM was 0.969%.
To `Cc1ccc2c(c1)CCC2NC(=O)N1CCC(C(N)=O)CC1` (configuration not stated) belongs -4.83%.
Then `CN(C)CCSc1ccc(NC(=O)c2nccn3ccnc23)cc1`, with -6.25%; and `Cc1ccc(NC(=O)[C@H]2C[C@H](C(=O)O)CN(CC3CC3)C2)cn1`, with 0.999%; and `CCOc1ccc(S(=O)(=O)Nc2cnc(OC)nc2OC)cc1`, with 44.7%.
Then `COc1ccc(CN2C[C@@H](OCc3ccccn3)[C@H]3COC[C@H]32)cc1`, with 3.63%; and `Cn1nnnc1SCCNC(=O)C1CCN(C(=O)C2CC2)CC1`, with -5.95%.
Consider `CC1CN(C)CCN1C(=O)c1ccn(-c2cccc(Cl)c2)n1` (configuration not stated), for which the cytotoxicity at 10 µM is -26.3%.
Then `Cc1nc(C)n(CC2CCCN2CCc2ccncc2)n1` (configuration not stated), with -7.3%; and `CC(=O)N1CCC2(CC1)CNc1ccc(F)cc12`, with 1.63%; and `CNc1nc(C(=O)NCc2cccnc2N(C)C2CCCCC2)cs1`, with -5.35%.
Then `CC(=O)N1CCCC(Cc2cnc(C(=O)N3CCC(C)CC3)cn2)C1` (configuration not stated), with 4.82%.
Then `COc1ccccc1C1(CNc2ncc(S(N)(=O)=O)s2)CC1`, with -3.6%; and `CC(=O)N1CCOC2(CCCN(Cc3ccc(Cl)c(C(F)(F)F)c3)C2)C1` (configuration not stated), with 3.68%.
`O=S(=O)(C1CC1)N1CCn2cc(CNc3ccccn3)nc2C1`: the cytotoxicity at 10 µM came to 8.04%.
In the case of `CN(C(=O)C1CCCCC1)[C@@H]1CCC[C@@H](N2CCOCC2)[C@@H]1O`, the cytotoxicity at 10 µM is -6.33%.
Then `CCc1nc(C)c([C@H]2CN(C)C[C@@H]2C(=O)NCc2ccccc2OC)[nH]1`, with 0.15%.
To `CCC1CCCCCN1C(=O)c1nnc2ccccc2c1N` (configuration not stated) belongs 7.85%; to `CN1CCN(C2CCN(Cc3noc(C4CC4)n3)CC2)C1=O`, 8.54%; to `Cc1ccc(OCC2CCCN(C(=O)Cn3ccccc3=O)C2)cc1` (configuration not stated), 0.55%.
